Values belong to the molecule of their own block, whether it stands above or below them. No end group written: not given here. *: point of attachment. Biotin = O=C1N[C@H]2[C@H](CS[C@H]2CCCCC(=O)*)N1; PEG4 = NCCOCCOCCOCCOCCC(=O)O
Assays:
[1] = target: 18-residue fluoresceinated Bim BH3 peptide (human); assay: fluorescence polarisation
[2] = target: Mcl-1 (Homo sapiens, UniProt Q07820); assay: Fluorescence polarization competition with fluoresceinated Bim BH3; assay type: binding
[3] = target: T1, Bfl-1 (Homo sapiens, UniProt Q16548); assay: as above; assay type: binding
T1 sequence (Q16548 1-151 limits assumed): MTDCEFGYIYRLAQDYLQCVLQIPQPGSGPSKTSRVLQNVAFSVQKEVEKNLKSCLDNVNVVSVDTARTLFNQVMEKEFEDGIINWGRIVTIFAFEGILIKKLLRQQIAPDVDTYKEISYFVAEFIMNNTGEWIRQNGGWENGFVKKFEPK

[4] = target: Bcl-2 (Homo sapiens, UniProt P10415); assay: as above; assay type: binding
Bcl-2 (Homo sapiens, UniProt P10415), sequence (P10415 whole entry): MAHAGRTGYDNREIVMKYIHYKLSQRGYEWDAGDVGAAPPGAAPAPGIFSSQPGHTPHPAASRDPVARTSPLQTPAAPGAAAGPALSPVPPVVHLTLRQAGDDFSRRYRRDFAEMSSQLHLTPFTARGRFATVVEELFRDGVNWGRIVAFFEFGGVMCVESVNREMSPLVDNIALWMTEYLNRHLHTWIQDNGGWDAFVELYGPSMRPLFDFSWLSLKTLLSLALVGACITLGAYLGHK

[5] = target: Bcl-xL (Homo sapiens, UniProt Q07817); assay: as above; assay type: binding
Bcl-xL (Homo sapiens, UniProt Q07817), sequence (Q07817 whole entry): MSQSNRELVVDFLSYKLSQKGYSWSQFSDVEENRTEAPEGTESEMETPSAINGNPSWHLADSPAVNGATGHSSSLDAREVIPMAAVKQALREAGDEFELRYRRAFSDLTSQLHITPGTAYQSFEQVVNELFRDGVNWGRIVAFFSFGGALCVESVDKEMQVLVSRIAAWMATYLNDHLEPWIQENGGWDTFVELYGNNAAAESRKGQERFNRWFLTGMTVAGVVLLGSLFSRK

[6] = target: T2, Bcl-w (Homo sapiens, UniProt Q92843); assay: as above; assay type: binding
T2 sequence (Q92843 1-193): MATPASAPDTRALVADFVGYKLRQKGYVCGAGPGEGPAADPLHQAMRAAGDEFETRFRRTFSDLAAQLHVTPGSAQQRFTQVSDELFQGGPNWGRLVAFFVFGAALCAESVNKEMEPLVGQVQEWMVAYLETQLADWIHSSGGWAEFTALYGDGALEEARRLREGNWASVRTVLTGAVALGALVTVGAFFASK

[7] = target: T1, Bfl-1; assay: Bio-layer interferometry; assay type: binding
How it was run: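 Biotinylated 23-residue test peptide (free N-terminus, amidated C-terminus), at 0.1 mg/ml, loaded on streptavidin biosensors to ~0.42 response units. Protein at 2–3 concentrations (30–250 nM) associated for 10 min, then dissociated for 60 min in 20 mM phosphate, 50 mM NaCl, 0.1% BSA, pH 7.5. Off-rate upper bound taken from signal fluctuation over 1000 s. Association phase fit for kon and Rmax.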

[8] = target: Puma BH3 BH3 (Homo sapiens) (UniProt Q9BXH1); settings: cited from earlier work
Puma BH3 BH3 (Homo sapiens), sequence (Q9BXH1 130-155): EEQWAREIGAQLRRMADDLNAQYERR

[9] = target: Bid BH3 BH3 (Homo sapiens) (UniProt P55957); settings: cited from earlier work
Bid BH3 BH3 (Homo sapiens), sequence (P55957 79-104): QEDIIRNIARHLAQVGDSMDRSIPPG

[10] = target: Bcl-w (UniProt Q92843); assay: fluorescence polarisation
[11] = target: T3, Bfl-1; assay: fluorescence polarisation
T3 sequence (Q16548 whole entry, species assumed, looked up): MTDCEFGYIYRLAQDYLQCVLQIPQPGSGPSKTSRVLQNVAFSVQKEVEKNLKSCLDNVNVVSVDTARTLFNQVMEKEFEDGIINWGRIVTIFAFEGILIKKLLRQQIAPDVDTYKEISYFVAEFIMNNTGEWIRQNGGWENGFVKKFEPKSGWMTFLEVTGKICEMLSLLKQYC

[12] = target: T4, Bcl-w (UniProt Q92843 1-193); assay: fluorescence polarisation
[13] = target: T5, Mcl-1 (UniProt Q07820 1-350); assay: fluorescence polarisation
T5 sequence (Q07820 whole entry): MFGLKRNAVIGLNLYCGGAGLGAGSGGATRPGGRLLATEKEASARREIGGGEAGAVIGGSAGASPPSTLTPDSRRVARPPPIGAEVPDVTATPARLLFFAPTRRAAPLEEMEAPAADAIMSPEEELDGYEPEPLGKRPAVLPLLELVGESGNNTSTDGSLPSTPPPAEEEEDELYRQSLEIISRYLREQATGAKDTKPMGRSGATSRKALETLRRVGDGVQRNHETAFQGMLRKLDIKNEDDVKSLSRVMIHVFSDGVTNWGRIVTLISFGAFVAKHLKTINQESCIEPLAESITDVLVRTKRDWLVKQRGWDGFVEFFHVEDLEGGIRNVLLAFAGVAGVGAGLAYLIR

[14] = target: T6, Bcl-xL (UniProt Q07817-1 1-233); assay: fluorescence polarisation
T6 sequence (Q07817 whole entry): as the sequence (Q07817 whole entry) above

[15] = target: T7, Bcl-2 (UniProt P10415 1-239); assay: fluorescence polarisation
T7 sequence (P10415 whole entry): as the sequence (P10415 whole entry) above

[16] = target: T5, Mcl-1; assay: BLI
[17] = target: T6, Bcl-xL; assay: BLI
[18] = target: T3, Bfl-1; assay: fluorescence polarisation; remark: listed apart in the source
[19] = target: T4, Bcl-w; assay: fluorescence polarisation; remark: listed apart in the source
[20] = target: T7, Bcl-2; assay: fluorescence polarisation; remark: listed apart in the source

Mcl-1 (Homo sapiens, UniProt Q07820), sequence (Q07820 whole entry): as the sequence (Q07820 whole entry) above

Molecule: Bfl-1 (domain or fragment)
Kd [1]: 4 nM

Molecule: Bfl-1 (from UniProt Q16548)
Kd [8]: 50 nM
Kd [9]: 50 nM

Molecule: Bim_D3fK with E3gV (peptide)
fold weakening of binding against Bim D3fK [10]: 2.5 fold
fold increase in binding against Bim D3fK [11]: 2 fold

B1: FW1 (unlabeled, 23 residues) (peptide)
peptide: Ac-RPEIWIAQGLRRIGDTWNAYYAR-NH2
Ki [12]: 298 nM
Ki [13]: 0.2 nM
Ki [14]: 20 nM
Ki [15]: 31 nM

B2: Biotinylated FA1 (peptide)
peptide: {Biotin-PEG4}-RPEIWIAQELRRAGDVLNAYYAR-NH2
SMILES: CC[C@H](C)[C@H](NC(=O)[C@H](Cc1c[nH]c2ccccc12)NC(=O)[C@@H](NC(=O)[C@H](CCC(=O)O)NC(=O)[C@@H]1CCCN1C(=O)[C@H](CCCNC(=N)N)NC(=O)CCOCCOCCOCCOCCNC(=O)CCCC[C@@H]1SC[C@@H]2NC(=O)N[C@@H]21)[C@@H](C)CC)C(=O)N[C@@H](C)C(=O)N[C@@H](CCC(N)=O)C(=O)N[C@@H](CCC(=O)O)C(=O)N[C@@H](CC(C)C)C(=O)N[C@@H](CCCNC(=N)N)C(=O)N[C@@H](CCCNC(=N)N)C(=O)N[C@@H](C)C(=O)NCC(=O)N[C@@H](CC(=O)O)C(=O)N[C@H](C(=O)N[C@@H](CC(C)C)C(=O)N[C@@H](CC(N)=O)C(=O)N[C@@H](C)C(=O)N[C@@H](Cc1ccc(O)cc1)C(=O)N[C@@H](Cc1ccc(O)cc1)C(=O)N[C@@H](C)C(=O)N[C@@H](CCCNC(=N)N)C(N)=O)C(C)C
Kd [16]: ~6 nM
Kd [17]: ~33 nM

B3: FD2 (peptide)
peptide: H-RPEIWMAQVLRRFGDLLNAYYAR-OH
Ki [12]: 104 nM
Ki [14]: 18 nM
Ki [15]: 223 nM
Ki [18]: 3.8 nM

B4: 18-residue fluoresceinated Bim BH3 peptide (peptide)
peptide: Ac-IWIAQELRRIGDEFNAYY-NH2
modifications: also: fluoresceinated, site not given here
Kd [19]: 15 nM
Kd [20]: 5 nM

B5: FA1 (unlabeled, 23 residues) (peptide)
peptide: Ac-RPEIWIAQELRRAGDVLNAYYAR-NH2
Ki [14]: 8 nM
Ki [15]: 313 nM

B6: FD1 (peptide)
peptide: Ac-RPEIWLAQYLRRLGDQINAYYAR-NH2
Ki [12]: 12 nM
Ki [13]: 0.1 nM
Ki [14]: 5 nM
Ki [15]: 7 nM
Ki [18]: 0.7 nM

More lines, now with the values ahead:

Ki [2]: 1 ± 0.1 nM
Ki [3]: 3.8 ± 0.7 nM
specificity for Bfl-1 over Bcl-xL, Bcl-2 and Bcl-w ([3]; from competition FP Ki values): 4-60 fold
Molecule: RPEIWMAQVLRRFGDLLNAYYAR [FD2]

Ki [4]: 20 to 30 nM
Ki [5]: 20 to 30 nM
fold lower Ki for Bfl-1 compared to Bcl-w ([3]; from competition FP Ki values): ~ 37 fold
Molecule: Ac-RPEIWIAQGLRRIGDTWNAYYAR-NH2 [FW1]

Ki [3]: 0.7 ± 0.2 nM
Molecule: Ac-RPEIWLAQYLRRLGDQINAYYAR-NH2 [FD1]

Ki [2]: 1 ± 0.1 nM
Ki [6]: 2 ± 1 nM
Kd [7]: ≤ 0.3 nM
koff ([7]; pH 7.5, read-out: upper limit on koff, dissociation of Bfl-1 from surface-bound peptide): ≤ 1.5e-05 s⁻¹
Molecule: Ac-RPEIWIAQELRRAGDVLNAYYAR-NH2 [FA1]

Source: paper PMC3631442 (ACS chemical biology, 2013)
